SUMO Mot1 rescue – SUMOylation pathway inhibition by Mot1-301 growth rescue | AID 2716 | growth rescue, % at 18.8 µM | 1% of 320,000 active | S. cerevisiae Mot1-301 growth rescue, ATP luminescence, 38.5C; percent above DMSO median, 100 means doubled;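 active means every valid replicate shows activation above 250% relative to neutral control wells; inactive means the rest, any valid replicate at or below 250%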;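 further: OY570 slx delta 5 strain wells were the positive control but not used for scaling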
A3G deaminase – APOBEC3G (human) deaminase inhibition | Q9HC16 | recombinant A3G, ssDNA deamination FAM/TAMRA fluorescence | inhibition, % at 20 µM | 0.28% of 330,000 active | AID 493012;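 active means inhibition of at least 40% at 20 µM, with no more than 30% in the related APOBEC3A deaminase screen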;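 further: plate controls were DMSO wells with A3G for no effect and wells lacking A3G enzyme for full effect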
ARFGAP1 inh – rat ARFGAP1 inhibition; Arfgap1-stimulated ARF1 GTP hydrolysis, GDP FP detection; AID 651572; Q62848; 0.26% of 360,000 active; inhibition, % at 16.5 µM;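 active means inhibition above a per-plate limit, mean inhibition of low control wells plus 3 SD, cut at about 25% in these data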;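 further: 0% = DMSO wells with enzyme and 100% = wells lacking Arfgap1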
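Assay system: Rat Arfgap1 GAP domain (His6, aa 1-136), purified enzyme | Buffer or medium: HEPES 25 mM pH 7.5, NaCl 150 mM, MgCl2, DTT | Schedule: GTP hydrolysis reaction 2 h at 25 °C | Signal: FP of antibody-bound GDP Alexa 633 tracer, ex 620/em 688 nm | Measure: Percent inhibition of Arfgap1-stimulated GTP hydrolysis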
C2C12 statin – suppressors of simvastatin-induced myotoxicity in C2C12 myotubes | 0.78% of 330,000 active | rescue of ATP level, % at 7.49 µM | ATP luminescence, 48 h; scaled: DMSO 0, geranylgeraniol control 100;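 active means mean ATP rescue above about 67%, or every replicate alone reaching that limit, limit read from the data, passing the limit was not always enough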;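 further: myotubes were challenged with 10 µM simvastatin during compound exposure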
ASAP1 inh – ASAP1 ArfGAP inhibition | Q9ULH1 | ASAP1-stimulated ARF1 GTP hydrolysis, GDP FP detection | inhibition, % at 16.5 µM | 0.19% of 360,000 active | AID 624377; in the data active means inhibition above about 25%;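 further: 0% = vehicle with enzyme and substrate and 100% = no enzyme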
APOBEC3A inh – human APOBEC3A DNA deaminase inhibition | recombinant A3A, FAM/TAMRA ssDNA deamination fluorescence | inhibition, % at 20 µM | 0.41% of 330,000 active;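 active means at least 40% inhibition at 20 µM here, with at most 30% in a related deaminase screen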;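 further: plate controls were A3A with DMSO for no effect and wells lacking A3A enzyme for full effect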
Target sequence (P31941 whole entry, looked up): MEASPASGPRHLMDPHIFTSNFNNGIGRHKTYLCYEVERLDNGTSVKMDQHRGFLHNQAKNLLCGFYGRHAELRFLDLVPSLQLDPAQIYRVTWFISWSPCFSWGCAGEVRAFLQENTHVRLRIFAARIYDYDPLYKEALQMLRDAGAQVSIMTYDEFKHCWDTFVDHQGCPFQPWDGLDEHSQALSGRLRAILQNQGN
ARFGAP1 inh conf – confirmation of rat ARFGAP1 inhibitors. 30% of 890 active. shares compounds with ARFGAP1 inh. ARFGAP1-stimulated ARF1 GTP hydrolysis, GDP tracer FP. inhibition, % at 16.5 µM;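 active means average inhibition over triplicates above the hit cutoff set in the earlier primary screen, cut at about 25% in these data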;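 further: 0% = Arfgap1 plus ARF1-GTP with DMSO and 100% = wells lacking Arfgap1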
Target sequence (Q62848 whole entry, looked up): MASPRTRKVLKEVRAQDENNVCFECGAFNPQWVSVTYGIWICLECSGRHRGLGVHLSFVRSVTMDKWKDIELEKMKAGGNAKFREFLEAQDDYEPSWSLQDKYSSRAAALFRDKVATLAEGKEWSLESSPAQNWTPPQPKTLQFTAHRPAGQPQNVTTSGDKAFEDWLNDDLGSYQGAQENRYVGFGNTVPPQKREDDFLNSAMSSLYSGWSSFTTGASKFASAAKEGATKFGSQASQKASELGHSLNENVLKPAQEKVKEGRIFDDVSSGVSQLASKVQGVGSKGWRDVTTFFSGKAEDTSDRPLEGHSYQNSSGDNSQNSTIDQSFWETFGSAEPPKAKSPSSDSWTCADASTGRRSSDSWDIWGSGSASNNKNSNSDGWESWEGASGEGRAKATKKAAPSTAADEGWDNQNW
* hit, by the source's call; . = not tested or not shown. A selection: hits, their analogues and other compounds. The true share with any hit is near 2.1%.

SMILES	SUMO Mot1 rescue	A3G deaminase	ARFGAP1 inh	C2C12 statin	ASAP1 inh	APOBEC3A inh	ARFGAP1 inh conf
COc1ccc(-n2c(SCC(N)=O)nc3sc4c(c3c2=O)CCN(C)C4)cc1	-7	-5	37*	15	22	-1	37*
O=C(C[C@H]1C[C@H]2c3cc(NC(=O)c4ccc5c(c4)OCO5)ccc3O[C@H]2[C@@H](CO)O1)NCc1cccnc1	.	.	.	-2	.	.	.
CO[C@@H]1CN(C)C(=O)c2ccc(NS(C)(=O)=O)cc2OC[C@@H](C)N(S(C)(=O)=O)C[C@H]1C	.	.	.	-2	.	.	.
N#C/C(=C/c1ccc(N2CCCCC2)o1)C(=O)Nc1ccc2ccccc2c1	.	.	6	.	13	.	.
Cc1ccc(NC(=O)/C(C#N)=C/c2cccs2)c(C)c1	-3	-6	3	.	-5	0	.
Cc1cccc(N2CCN(C(=O)CN3C(=O)NC(C)(C4CC4)C3=O)CC2)c1C (centres undefined)	.	0	6	10	-4	21	.
Cc1ccc(NC(=O)N2CC(C)OC(C)C2)cc1[N+](=O)[O-] (centres undefined)	.	.	33*	.	-2	.	-1
Cc1cccc(/C=N/Nc2ccc3ccccc3n2)c1	-14	-8	25*	-16	13	-1	3
Cc1ccccc1-c1ccc([C@@H]2[C@H]3CN(S(C)(=O)=O)CCCCN3[C@H]2CO)cc1	.	.	.	-1	.	.	.
Cc1cc(NC(=O)c2ccccc2Cl)no1	-20	-5	2	-4	5	-4	.
C[C@H](CO)N1C[C@H](C)[C@@H](CN(C)C(=O)Nc2ccc3c(c2)OCO3)OCc2ccccc2-c2ccccc2C1=O	.	.	.	4	.	.	.
OC[C@@H]1CN(Cc2ccc(F)cc2)C[C@H](n2cnc3c(Nc4ccccc4)ncnc32)O1	.	.	38*	7	-2	.	1
CC(=O)c1cccc(NC(=O)CN(c2ccc(F)cc2)S(C)(=O)=O)c1	-3	1	5	4	-3	2	.
C[C@@H]1CN([C@H](C)CO)C(=O)Cc2cc(NS(=O)(=O)c3cn(C)cn3)ccc2O[C@H]1CN(C)Cc1ccc2c(c1)OCO2	.	.	.	-7	.	.	.
O=C(CNC(=O)c1ccc(Br)o1)Nc1cccc(-c2cnc3ccccc3n2)c1	-5	-4	25*	6	-6	-4	4
C[C@H]1CN([C@@H](C)CO)C(=O)c2cccc(NC(=O)c3cnccn3)c2O[C@@H]1CN(C)C(=O)Nc1ccccc1	.	.	.	-11	.	.	.
COc1ccc(S(=O)(=O)Nc2ccc3c(c2)C(=O)N([C@H](C)CO)C[C@@H](C)[C@@H](CN(C)CC2CC2)O3)cc1	.	.	.	-16	.	.	.
O=C(CSc1nnc(Nc2ccccc2)s1)NC1CCCC1	178	-5	26*	12	16	-1	-4
O=C(c1ccncc1)N1CCN(S(=O)(=O)c2cccc(Cl)c2)CC1	2	-7	27*	10	-7	-1	0
CCC(Sc1nc(C)cc(C)n1)C(=O)Nc1cc(C)on1 (centres undefined)	-8	0	-5	.	-5	1	.
CN1CCN(c2ccc(Cl)cc2NC(=O)c2cccc(S(=O)(=O)N(C)C)c2)CC1	-21	-3	-10	-8	7	3	.
O=C1Cc2ccccc2C(=O)N1	.	.	26*	.	36*	.	28*
COc1cccc(-c2cnc3c(c2)C(=O)N([C@H](C)CO)C[C@H](C)[C@@H](CN(C)CC2CCCC2)O3)c1	.	.	.	-6	.	.	.
CCCNC(=O)N1[C@H](CNC(=O)CC)[C@H](c2ccc(C3=CCCC3)cc2)[C@@H]1CO	.	.	.	-11	.	.	.
O=C(N/N=C/c1ccc(C(=O)O)cc1)C(=O)N1CCCCCC1	5	-9	-4	-5	-3	-1	.
SMILES	SUMO Mot1 rescue	A3G deaminase	ARFGAP1 inh	C2C12 statin	ASAP1 inh	APOBEC3A inh	ARFGAP1 inh conf
COc1ccccc1NC(=O)Nc1ccc2c(c1)C(=O)N(C)C[C@H](OC)[C@H](C)CN[C@H](C)CO2	.	.	.	-16	.	.	.
COc1ccc(OC)c(C2C(C(=O)Nc3nc4ccccc4s3)=C(C)NC3=C2C(=O)CCC3)c1 (centres undefined)	689	-6	25*	6	18	3	22
CCC(C)(NC(=O)c1ccccn1)C(=O)NC1CCCC1 (centres undefined)	-3	-2	4	.	4	3	.
O=C(CN(CCc1ccccc1)C(=O)c1csnn1)NCc1ccc(F)cc1	-5	2	27*	-7	-8	-4	2
CCN(CC)c1ccc(C(=C2C=CC(=[N+](CC)CC)C=C2)c2ccc(N(CC)CC)cc2)cc1	.	.	36*	-362	18	.	24
COc1ccc(N2CCN(C(=O)c3ccc(C(C)(C)C)cc3)CC2)cc1	-3	-7	28*	-6	4	-6	-4
Cc1cc(C)c2c(=N)c3ccccc3n(CCCCCCCCn3c4ccccc4c(=N)c4c(C)cc(C)nc43)c2n1	.	.	26*	-7	9	.	-1
COC(=O)c1[nH]c2ccc(C)cc2c1NC(=O)CCN1CCN(C2CCCCC2)CC1	.	-2	.	.	.	-1	.
CSCCC(NC(=O)OCc1ccccc1)C(=O)NCc1cccnc1 (centres undefined)	10	-7	25*	4	4	-2	3
COc1ccc(CCNC(=S)N2CCN(S(=O)(=O)c3ccc(C)cc3)CC2)cc1	2	-8	27*	.	5	-1	4
C[C@H](CO)N1C[C@H](C)[C@@H](CN(C)CC2CCCCC2)Oc2ccc(NS(=O)(=O)c3ccc(F)cc3)cc2CC1=O	.	.	.	46	.	.	.
Cc1ccc(C(=O)C(OC(=O)c2cnccn2)c2ccccc2)cc1 (centres undefined)	1	-3	0	-1	9	-3	.
CCN(CC)CCNc1nc2ccccc2n1C	-21	0	6	5	5	0	.
CC(C)C#Cc1ccc2c(c1)O[C@@H](CN(C)C(=O)C1CCCCC1)[C@H](C)CN([C@H](C)CO)S2(=O)=O	.	.	.	-75	.	.	.
Cc1ccc(NC(=O)CSc2nnc(CNC(=O)C34CC5CC(CC(C5)C3)C4)n2-c2ccc(F)cc2)cc1	-5	-1	29*	.	-2	-1	4
Cn1cnc2cc(NC(=O)c3ccc(Cl)cc3)ccc21	7	-8	-10	-8	-3	-3	.
O=C(CC1c2cc(F)ccc2C=C(c2ccsc2)N1c1ccc(C#CCCO)cc1)c1ccco1 (centres undefined)	.	.	25*	.	10	.	-1
CCN(CC)C(=O)c1[nH]cnc1C(=O)N[C@@H](CC(C)C)C(=O)OC(C)(C)C	-20	10	-5	-4	3	0	.
O=C(Nc1cc(F)ccc1F)N1C[C@H]2[C@@H](c3ccccc31)[C@@H](CO)N2Cc1ccncc1	.	.	.	-6	.	.	.
Cn1c(/C(C#N)=C/c2ccc(O)cc2)nc2ccccc21	0	-6	25*	.	9	-7	3
Cc1cc(=O)n(-c2ccc(C(=O)O)cc2)[nH]1	489	1	28*	14	5	7	-1
